FLuc stim CS: affects firefly luciferase, flagging false hits in luciferase stimulation screens. P08659. activation factor at 10 µM. 200,000 tested, under 10 active. ATPlite luciferase biochemical, luminescence, 10 min; 0 = ATP-free wells, 1 = DMSO control;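 active = luciferase activation factor, scaled between plate controls, of at least 2 with compound at 10 µM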
Target sequence (P08659 whole entry, looked up): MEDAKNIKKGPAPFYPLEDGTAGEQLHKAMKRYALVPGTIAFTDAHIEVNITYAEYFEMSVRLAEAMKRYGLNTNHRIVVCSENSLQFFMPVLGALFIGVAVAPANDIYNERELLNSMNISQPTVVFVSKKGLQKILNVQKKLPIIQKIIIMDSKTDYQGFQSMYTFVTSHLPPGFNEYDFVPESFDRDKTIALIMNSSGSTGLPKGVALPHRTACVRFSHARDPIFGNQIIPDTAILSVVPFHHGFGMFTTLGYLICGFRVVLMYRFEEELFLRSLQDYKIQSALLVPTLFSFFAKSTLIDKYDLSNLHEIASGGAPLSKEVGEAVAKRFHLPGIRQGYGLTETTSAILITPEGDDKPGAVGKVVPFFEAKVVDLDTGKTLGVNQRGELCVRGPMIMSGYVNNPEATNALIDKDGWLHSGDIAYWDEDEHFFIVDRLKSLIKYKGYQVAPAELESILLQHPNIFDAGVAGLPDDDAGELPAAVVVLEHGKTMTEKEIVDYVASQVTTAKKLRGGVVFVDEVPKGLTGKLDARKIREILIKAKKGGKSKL
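System: cell-free luciferase reagent; medium: PBS as buffer for the ATP substrate; doses: test compounds dosed from 2 mM stocks in 100% DMSO; incubation: 10 min, room temperature; measured by: luminescence from luciferase reaction; read-out: luciferase activation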
FLuc inhib CS: counter-screen for luciferase assay inhibitors: firefly luciferase inhibition. ATPLite firefly luciferase biochemical luminescence, 10 min. inhibition, % at 10 µM. P08659. actives 1.5% (n = 200,000). AID 1006;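 active = inhibition above about 50% when tested at 10 µM, limit read from the data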
PPC-1+TRAIL kill: kills PPC-1 cancer cells in the presence of TRAIL | PPC-1 cells + TRAIL, ATPLite viability luminescence | cell killing (% activity), % at 4 µM or 5 µM | actives 0.41% (n = 220,000);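 active = cell killing above 50% in the first pass at 4 µM, then a duplicate retest at 5 µM averaging 50% or more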;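 note: plate controls were cells with TRAIL plus DMSO for no effect and medium-only wells lacking cells for full effect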
C8 TRAIL sens: caspase-8 TRAIL sensitization | NB7+C8 cells + TRAIL, ATPlite viability luminescence | inhibition (viability loss, TRAIL sensitization), % at 10 µM | actives 1% (n = 360,000) | AID 624354;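 active = compounds causing at least 50% loss of cell viability in the single-dose screen, relative to plate controls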
* marks the source's active call; other numbers are inactive results. Compounds with a hit are over-represented: about 1.5% of the library has one in this group of screens.

Cc1cc(-c2nnc(CSc3nnc(NC(=O)c4ccc(C(C)(C)C)cc4)s3)o2)ccc1[N+](=O)[O-] was read as PPC-1+TRAIL kill 38 and C8 TRAIL sens 51*.
For COc1ccc(NC(=O)c2cc3ccc(O)cc3o/c2=N\O)cc1 the results were C8 TRAIL sens 74*.
`Cc1ccc2nc(NC(=O)c3ccc(-c4nc5ccccc5s4)s3)sc2c1` gave FLuc stim CS 0.9, FLuc inhib CS 5, PPC-1+TRAIL kill 11 and C8 TRAIL sens 67*.
CCNC(=O)C1(C)CCCCN1Cc1ccc(C#N)cc1 (configuration not stated) was read as C8 TRAIL sens -14.
`CSc1cccc(CNC(=O)C2CCC(=O)N(CC3CCCCC3)C2)c1` (configuration not stated) gave C8 TRAIL sens 6.
`O=C(O)CSc1cc(C(=O)c2ccccc2O)cn2c(=O)c3c(-c4ccccc4)csc3nc12` gave FLuc stim CS 0.6, FLuc inhib CS 41, PPC-1+TRAIL kill 5 and C8 TRAIL sens -20.
`CCOc1ccc(-n2c(SCC(N)=O)nc3c([nH]c4ccccc43)c2=O)cc1` gave FLuc stim CS 1.1, FLuc inhib CS -5, PPC-1+TRAIL kill 18 and C8 TRAIL sens 51*.
Screening Cc1ccc(/C(N)=N/OC(=O)c2cc(-c3ccccc3)nc3ccccc23)cc1 returned FLuc stim CS 1, FLuc inhib CS 2, PPC-1+TRAIL kill -17 and C8 TRAIL sens 81*.
Screening COC(=O)c1sc(NC(=S)NC(=O)c2ccccc2Cl)nc1C returned FLuc stim CS 0.3, FLuc inhib CS 67*, PPC-1+TRAIL kill 24 and C8 TRAIL sens 39.
`[O-][N+]1=c2ccc(Nc3ccccc3)cc2=NC12CCCCC2` gave FLuc stim CS 1, FLuc inhib CS 0, PPC-1+TRAIL kill 11 and C8 TRAIL sens 69*.
Cc1ccc(S(=O)(=O)C2(C(=O)N3CCCCC3C)CC2)cc1 (configuration not stated) was read as FLuc stim CS 1.1, FLuc inhib CS -8, PPC-1+TRAIL kill 12 and C8 TRAIL sens -3.
Screening Cc1cc(-c2nc(C)c(-c3nnc(SCC(=O)Nc4ccc(Cl)cc4)n3C)s2)no1 returned PPC-1+TRAIL kill -4 and C8 TRAIL sens 4.
`CC(=O)N1C(C(=O)O)Cc2c([nH]c3ccccc23)C1(C)C` (configuration not stated) gave C8 TRAIL sens -15.
For Cn1nccc1C(=O)Oc1cccc(/C=N/NC(=O)c2ccccc2O)c1 the results were FLuc stim CS 0.6, FLuc inhib CS 43, PPC-1+TRAIL kill 36 and C8 TRAIL sens 53*.
Screening CC(=O)Nc1cccc(-c2ccnc3c2CC(C(=O)Nc2cccc(NS(C)(=O)=O)c2)O3)c1 (configuration not stated) returned C8 TRAIL sens 12.
CCOc1ccc2nc(NC(=O)c3cccnc3)sc2c1 was read as FLuc stim CS 0.4, FLuc inhib CS 60*, PPC-1+TRAIL kill 33 and C8 TRAIL sens 35.
For CC(=O)N1CCc2cc(NC(=O)C3(C)CCN3CCc3ccccc3)ccc21 (configuration not stated) the results were C8 TRAIL sens 6.
Cc1cc(N2CCN(C)CC2)nc2ccc(NC(=S)N3CCCCC3)cc12 was read as FLuc stim CS 1, FLuc inhib CS -5, PPC-1+TRAIL kill 22 and C8 TRAIL sens 11.
Screening O=C(NC(=Nc1nc2ccccc2o1)NC(=O)c1ccccc1)c1ccccc1 returned FLuc stim CS 1, FLuc inhib CS -4, PPC-1+TRAIL kill 9 and C8 TRAIL sens -16.
Screening COc1ccc(C(=O)NCc2cn3cccc(C)c3n2)cc1OC returned FLuc stim CS 1.1, FLuc inhib CS -6, PPC-1+TRAIL kill 33 and C8 TRAIL sens 60*.
For COc1ccc(/C=[N+](\[O-])C2N(c3ccccc3)C(=S)SC2(C)C)cc1OC (configuration not stated) the results were PPC-1+TRAIL kill -7 and C8 TRAIL sens 6.
COc1ccc(-c2cc(-c3ccccc3O)[nH]n2)cc1OC was read as FLuc stim CS 0.7, FLuc inhib CS 28, PPC-1+TRAIL kill -8 and C8 TRAIL sens 17.
For NC(=S)NN=C1c2cc(OCCN3CCOCC3)ccc2-c2ccc(OCCN3CCOCC3)cc21 the results were C8 TRAIL sens 84*.
`CCOc1ccc(C(=O)COC(=O)CC)cc1` gave FLuc stim CS 0.4, FLuc inhib CS 56*, PPC-1+TRAIL kill 10 and C8 TRAIL sens 10.
Cc1cc(C)c2c(c1)/C(=C/C(=O)c1ccc(Br)s1)C(=O)N2 was read as FLuc stim CS 1, FLuc inhib CS -1, PPC-1+TRAIL kill 20 and C8 TRAIL sens 84*.
Cc1ccc(Nc2nnc(SCC(=O)Nc3ccccc3[N+](=O)[O-])s2)cc1 was read as FLuc stim CS 0.9, FLuc inhib CS 12, PPC-1+TRAIL kill 24 and C8 TRAIL sens 9.
Screening O=C(Cc1ccc(Cl)cc1)Nc1ccccc1Sc1ccccc1 returned FLuc stim CS 1.1, FLuc inhib CS -6, PPC-1+TRAIL kill 0 and C8 TRAIL sens 19.
Screening CC1(C)Cc2c(cnn2-c2ccc(F)cc2)C(NC(=O)CN2CCCCC2=O)C1 (configuration not stated) returned C8 TRAIL sens -19.
`Cc1cccc(NC(=O)c2onc3c2CCCC3)n1` gave FLuc stim CS 0.1, FLuc inhib CS 92*, PPC-1+TRAIL kill 81* and C8 TRAIL sens 86*.
`Cc1cc(C)c2oc(-c3cccc(N)c3)nc2c1` gave C8 TRAIL sens 16.
Screening Cc1nn(C(=O)CCCn2cc([N+](=O)[O-])cn2)c(C)c1Cl returned FLuc stim CS 1.1, FLuc inhib CS -6, PPC-1+TRAIL kill 15 and C8 TRAIL sens -7.
O=C(OCC12CC3CC(CC(C3)C1)C2)c1ccc(NCc2cc(O)ccc2O)cc1 was read as C8 TRAIL sens 92*.
`O=C(Cn1cnc([N+](=O)[O-])n1)N/N=C/c1ccc(O)cc1O` gave FLuc stim CS 1, FLuc inhib CS 0, PPC-1+TRAIL kill 7 and C8 TRAIL sens 52*.
`COc1ccc(O)c(/C=N/Nc2nc(Nc3ccccc3)nc(-n3nc(C)cc3C)n2)c1` gave FLuc stim CS 0.9, FLuc inhib CS 6, PPC-1+TRAIL kill -7 and C8 TRAIL sens 55*.
`CCOC(=O)c1sc(NC(=O)c2cc(-c3ccccc3C)nc3ccccc23)c(C#N)c1C` gave FLuc stim CS 1, FLuc inhib CS -2, PPC-1+TRAIL kill 22 and C8 TRAIL sens 61*.
`CNc1nc(N/N=C/c2cc([N+](=O)[O-])ccc2F)nc(Nc2ccccc2)n1` gave C8 TRAIL sens 58*.
For C/C(=C/Cc1c(O)cc2oc(C)cc(=O)c2c1O)COC1OC(CO)C(O)C(O)C1O (configuration not stated) the results were FLuc stim CS 1, FLuc inhib CS -2, PPC-1+TRAIL kill -2 and C8 TRAIL sens -24.
`Cc1ccccc1Nc1nn2c(=O)c3ccccc3nc2s1` gave FLuc stim CS 0.6, FLuc inhib CS 39, PPC-1+TRAIL kill 41 and C8 TRAIL sens 50*.
NC(=O)c1ccccc1NC(=O)/C=C/c1ccccc1 was read as FLuc stim CS 0.2, FLuc inhib CS 82*, PPC-1+TRAIL kill 41 and C8 TRAIL sens 60*.
CCc1sc(NC(=O)CCC(=O)O)nc1-c1cc2ccccc2oc1=O was read as FLuc stim CS 1, FLuc inhib CS -3, PPC-1+TRAIL kill -1 and C8 TRAIL sens -10.
`O=C(/C=C/c1cccs1)N1CCc2ccccc21` gave FLuc stim CS 0.1, FLuc inhib CS 92*, PPC-1+TRAIL kill 58* and C8 TRAIL sens 56*.
Screening CC1CCN(C(=O)C(C)NCc2ccc(F)cc2)CC1 (configuration not stated) returned C8 TRAIL sens -6.
Screening COc1ccc(-c2cc3nc(C)cc(-c4ccc(OC)cc4)n3n2)cc1 returned C8 TRAIL sens 5.
O=S1(=O)CC(N2CCN(CC3CC3)CC2)CN1CCc1ccccc1 (configuration not stated) was read as C8 TRAIL sens -12.
`Nc1ccc2c(c1)C(=O)C(=O)c1ccccc1-2` gave FLuc stim CS 0.9, FLuc inhib CS 6, PPC-1+TRAIL kill 33 and C8 TRAIL sens 97*.
For Nc1nc(-c2ccccc2)[nH]c(=O)c1N=O the results were PPC-1+TRAIL kill 14 and C8 TRAIL sens -37.
